Bioassay records as filed in PubChem BioAssay.
Neddyl block: inhibitors of human cullin neddylation; TR-FRET cullin neddylation, biochemical; P61081+Q13564; hit rate 0.58% among 360,000; inhibition, % at 25 µM; in the data active = inhibition above about 36%
GAA850 FXN act: activators of GAA850 frataxin (FXN) promoter | HEK293 lucGAA850 FXN promoter luciferase reporter, 24 h; percent of 10 µM SAHA response | activation, % at 6 µM | hit rate 0.56% among 360,000 | AID 540364;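 active = activation above the average of all compounds screened plus 3 SD, cutoff fixed separately per campaign, cut at about 7.5% in these data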
procasp3 activ: procaspase-3 (human) activation. recombinant procaspase-3 D3A, Ac-DEVD-pNA absorbance 405 nm. P42574. activation, % at 8.5 µM. hit rate 0.11% among 330,000;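 active = activation above the mean of all tested compounds plus 3 SD, cut at about 21% in these data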
Target sequence (P42574 whole entry D9A/D28A/D175A): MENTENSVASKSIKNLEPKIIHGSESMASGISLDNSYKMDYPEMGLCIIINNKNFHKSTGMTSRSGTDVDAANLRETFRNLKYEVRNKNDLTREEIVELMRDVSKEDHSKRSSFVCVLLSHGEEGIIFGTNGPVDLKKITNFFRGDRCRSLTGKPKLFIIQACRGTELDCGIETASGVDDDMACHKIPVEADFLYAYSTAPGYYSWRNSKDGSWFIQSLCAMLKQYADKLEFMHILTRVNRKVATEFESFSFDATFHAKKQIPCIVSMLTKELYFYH
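Test system: Procaspase-3 D3A mutant, all three cleavage aspartates alanine | Dosing: Single dose, 8.5 µM nominal compound, 0.8% DMSO | Schedule: 1 h preincubation, 2 h reaction | Technique: 405 nm absorbance of p-nitroaniline, reads at 0 and 120 min | Repeats: One well per compound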
HIF act: HIF pathway transcriptional activation; AID 1910; activation, % at 7.5 µM (by protocol); U2OS HRE-luciferase reporter, luminescence; normalized: DMSO 0%, desferrioxamine 100%; hit rate 0.32% among 300,000;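 active = mean activation of at least 10% of the iron chelator positive control signal, with at least half of replicates also reaching 10%; inconclusive = mean and replicate majority disagree about reaching 10%; inactive = mean and most replicates under 10%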
Calb FLC: C. albicans growth modulation with fluconazole | C. albicans CaCi-2 + fluconazole, Alamar Blue growth, 48 h | growth inhibition, % (concentration not given with the values) | hit rate 0.57% among 300,000;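 active = growth inhibition above about 58% in most replicates, limit read from the data, passing the limit was not always enough; inconclusive = exactly half the replicates above a set limit; inactive = most replicates below a set limit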;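 also: all wells also contain fluconazole at 8 µg/ml as a sub-toxic cotreatment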
procasp7 counter: activates human procaspase-7, counter-screen for procaspase-3 activators | AID 463210 | hit rate 0.093% among 330,000 | recombinant procaspase-7, Ac-DEVD-pNA absorbance 405 nm; D23A/D198A/D206A triple mutant, cannot self-cleave; scale: DMSO 0, 5 µM enzyme 100 | P55210 | activation, % at 8.5 µM;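 active = percent activation above the screen-wide mean plus 3 SD, cut at about 25% in these data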
Target sequence (P55210 whole entry D23A/D198A/D206A): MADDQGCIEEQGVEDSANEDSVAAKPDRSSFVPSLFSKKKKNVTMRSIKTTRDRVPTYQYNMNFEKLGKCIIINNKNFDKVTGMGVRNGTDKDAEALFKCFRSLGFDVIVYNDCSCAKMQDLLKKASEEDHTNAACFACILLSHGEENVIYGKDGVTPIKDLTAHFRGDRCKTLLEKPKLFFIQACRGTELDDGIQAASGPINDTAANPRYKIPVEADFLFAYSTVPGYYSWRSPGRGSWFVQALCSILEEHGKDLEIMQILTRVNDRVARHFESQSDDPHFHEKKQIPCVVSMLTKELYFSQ
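Assay system: Uncleavable procaspase-7 mutant enzyme / Input: 2 µM procaspase-7 mutant as dispensed / Dosing: single nominal 8.5 µM compound dose, 0.8% DMSO final / Timing: 1 h enzyme–compound preincubation and 2 h substrate reaction, both 25 °C / Detection: p-Nitroaniline absorbance at 405 nm, read at 0 and 120 min / Replication: singlicate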
Neddyl conf: cullin neddylation inhibition, confirmation | TR-FRET cullin neddylation biochemical assay | calls only at 25 µM | AID 652217 | hit rate 13% among 1,800 | shares compounds with Neddyl block; in the data active = inhibition above about 40%;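 also: neddylation substrate is the cullin 1 ring ligase complex with SKP2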
Large screens that a line does not name were inactive (follow-up assays come after a bar, where shown). Hits are enriched below; roughly 1.9% of the tested compounds scored in any of these assays.

CC1CN(C2CCCCC2)C(=S)N(c2ccccc2)C1=O (stereo not drawn)	none (no result: procasp3 activ, HIF act, Calb FLC, procasp7 counter)
COc1ccc(/C=N/NC(=O)c2sccc2C)c2ccccc12	Neddyl block 39 | Neddyl conf inactive
Cc1ccc(S(=O)(=O)Nc2nc3ccccc3nc2NCC2CCCO2)cc1 (stereo not drawn)	Neddyl block 40 | Neddyl conf inactive
CCCCNC(=O)C1(C)CCCCN1C(=O)c1ccc2c(c1)C(C)(C)CCC2(C)C (stereo not drawn)	none (no result: procasp3 activ, HIF act, Calb FLC, procasp7 counter)
NC(=O)c1nsc(C(=O)N(c2ccccc2)C(C(=O)NCC2CCCO2)c2ccc3ncccc3c2)c1N (stereo not drawn)	none (not shown: Neddyl block)
Cc1ccc(NC(=O)NNC(=O)c2cc3ccccc3cc2O)cc1	Calb FLC inconclusive
CCCCCC(=O)NNC(=O)c1c(O)c2ccccc2n(CC)c1=O	none
COc1ccc(NC(=O)c2oc3ccccc3c2NC(=O)c2ccc3c(c2)OCO3)cc1	Neddyl block 41.9 | Neddyl conf inactive
Cc1cc(C(=O)NCc2ccccc2)c(=O)[nH]c1C	Neddyl block 53.0 | Neddyl conf active
COc1ccc(CCNC(=O)CSc2ccc3ccccc3c2)cc1OC	none
COc1ccc2sc(NC(=O)c3ccco3)nc2c1	Neddyl block 40 | Neddyl conf inactive
CC(C)[C@H](NC(=O)c1ccccc1)C(=O)OCC(=O)/C=C1/N(C)c2ccccc2C1(C)C	none
Cc1ccc(O)c(CNc2cnc3ccccc3c2)c1	Neddyl block 39
O=C(CN1C(=O)NC2(CCCCCC2)C1=O)Nc1ccc(Br)cc1Br	none (no result: HIF act, Calb FLC)
Cc1cc(C)cc(N(C(=O)c2nsc(Cl)c2Cl)C(C(=O)NC2CCCC2)c2ccc(O)cc2)c1 (stereo not drawn)	none
COc1ccc(/C=C/c2cccc[n+]2C)c(O)c1	none
CCOc1ccc2oc(C(=O)NNC(=O)c3csc(N4CCOCC4)n3)c(C)c2c1	Neddyl block 41.4 | Neddyl conf inactive
C[C@@H]1CCCCO[C@@H](CN(C)S(=O)(=O)c2ccccc2)[C@@H](C)CN([C@H](C)CO)C(=O)c2cc(N(C)C)ccc2O1	none (no result: procasp3 activ, HIF act, Calb FLC, procasp7 counter)
Cc1cc(=O)n2[nH]c(-c3ccccc3)cc2n1	Neddyl block 44 | Neddyl conf inactive
CCn1c2ccccc2c2nc3ccccc3nc21	Neddyl block 49, GAA850 FXN act 9.3, Calb FLC inconclusive
O=C(Nc1ccc2nsnc2c1)N1CCCCCC1	none
COc1ccc(C(=O)NNC(=O)c2ccc3ccccc3c2)cc1	none (no result: procasp3 activ, HIF act, Calb FLC, procasp7 counter)
COCCNC(=O)c1cnn2c(C(F)F)cc(-c3ccccc3)nc12	Neddyl block 40.8 (no result: Calb FLC) | Neddyl conf inactive
COc1ccc(NC(=O)c2c(N)no[n+]2[O-])cc1	Calb FLC 101
CCOc1ccc2oc(C(=O)NCC3CCCO3)c(C)c2c1 (stereo not drawn)	Neddyl block 45.8 | Neddyl conf active
COc1ccc(C)cc1N(C(=O)c1snc(C(N)=O)c1N)C(C(=O)NC1CCCC1)c1ccc(F)cc1 (stereo not drawn)	Neddyl block 43
CCOc1ccc(N2CCc3c(C)nc(SC)nc32)cc1	none
CN1CCN(C2Cc3cc(F)ccc3Sc3ccc(Cl)cc32)CC1 (stereo not drawn)	none
COc1ccc([C@@H]2[C@@H]3C(=O)N(C(C)(C)C)C(=O)[C@@H]3[C@]3(C)C(=O)N(c4cccc(C)c4)C(=O)N23)cc1	none
CCOc1ccc(NC(=O)COC(=O)c2ccc3ncsc3c2)cc1OCC	Neddyl block 65 (no result: procasp3 activ, HIF act, Calb FLC, procasp7 counter) | Neddyl conf inactive
O=S(=O)(Nc1nc2ccccc2nc1NCC1CCCO1)c1ccccc1 (stereo not drawn)	Neddyl block 39 | Neddyl conf inactive
COCCNC(=O)C(c1ccc(C)o1)N(C(=O)c1snc(C(N)=O)c1N)c1cccc(C)c1 (stereo not drawn)	Neddyl block 45 | Neddyl conf inactive
Cc1cccc(C(=O)OCC(=O)N2CCN(C(=O)c3ccco3)CC2)c1O	none (no result: HIF act, Calb FLC)
COCOc1cccc(CN2CCC2(C)C(=O)Nc2cc(OC)ccc2OC)c1 (stereo not drawn)	none (no result: procasp3 activ, HIF act, Calb FLC, procasp7 counter)
CC(C)(C)n1nnnc1SCC(=O)Nc1nn(-c2ccccc2)nc1C(N)=O	Neddyl block 47.7 (no result: HIF act) | Neddyl conf inactive
O=C(N/N=C/c1ccc2c(c1)OCO2)c1ccc2c(c1)OCCO2	none
CN1CCN(C2CN(Cc3ccc(F)cc3)S(=O)(=O)C2)CC1 (stereo not drawn)	none (no result: GAA850 FXN act, procasp3 activ, HIF act, Calb FLC, procasp7 counter)
CCOC(=O)c1oc2ccccc2c1NC(=O)c1ccc2c(c1)OCO2	none
COc1cc2ccnc(C=NO)c2cc1OC	Neddyl block 41.3 (no result: procasp3 activ, HIF act, Calb FLC, procasp7 counter) | Neddyl conf inactive
CC[C@H](C)[C@H]1CNC(=S)N1CC1CCN(CCC23CC4CC(CC(C4)C2)C3)CC1	none (no result: procasp3 activ, HIF act, Calb FLC, procasp7 counter)
Cc1cccc(-n2ncc3c(NC(C)C)ncnc32)c1	Neddyl block 39 | Neddyl conf inactive
CCOC(=O)Nc1c(C(=O)OC)[nH]c2cccc(OC)c12	Neddyl block 42 | Neddyl conf inactive
Cc1c(C(=O)NCc2ccc(Cl)c(Cl)c2)sc(=O)n1Cc1cccc(F)c1	none (no result: procasp3 activ, HIF act, Calb FLC, procasp7 counter)
O=C(O)c1ccc(-c2ccccc2)[nH]1	none
COc1ccc(-n2ncc3c(NCCCN4CCOCC4)ncnc32)cc1	Neddyl block 42.0 | Neddyl conf inactive
CN(C)CCNC(=O)C1(C)Cc2c(-c3cccc(C(F)(F)F)c3)ccnc2O1 (stereo not drawn)	none (no result: procasp3 activ, HIF act, Calb FLC, procasp7 counter)
CCNC(=S)N(CCN(C)C)Cc1cc2cc(OCC)ccc2[nH]c1=O	Neddyl block 41.3 | Neddyl conf inactive
O=[N+]([O-])c1ccc(NN=Cc2cccc3ccccc23)nc1	none (no result: procasp3 activ, HIF act, Calb FLC, procasp7 counter)
CCCC(C(=O)NCCC(C)C)N(Cc1ccccc1)C(=O)c1snc(C(N)=O)c1N (stereo not drawn)	Neddyl block 40 | Neddyl conf inactive
CC(=O)Nc1cccc(NC(=O)CN2c3cccc4cccc(c34)S2(=O)=O)c1	Neddyl block 43 (no result: HIF act, Calb FLC) | Neddyl conf inactive
O=C(N/N=C/c1ccc(O)cc1O)c1ccncc1	none
CC(C)c1cc(C(=O)OCC(=O)N2CCN(C(=O)c3ccco3)CC2)c(O)c(C(C)C)c1	Neddyl block 34 | Neddyl conf inactive
c1coc(C2Nc3ccccc3C3OCCC23)c1 (stereo not drawn)	Neddyl block 40 | Neddyl conf inactive
COC(=O)[C@@H](CC(C)C)NS(=O)(=O)N(Cc1ccccc1)[C@@H](CC(C)C)C(=O)OC	none (no result: HIF act, Calb FLC)
